Experiments:
P. berghei NK65 = assay: 4-day suppressive test in P. berghei NK65-infected ICR mice; type: in vivo, Plasmodium berghei (ICR mice)
How it was run: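 6-week-old ICR-1 mice were inoculated on day 0 with 107 blood-stage P. berghei NK65. The test compound was given i.v. at 10, 20 or 30 mg/kg once daily for 4 days. Body weight, survival and blood parasites were recorded daily for 2 weeks. At 8 dpi mice were euthanized and livers and spleens harvested.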

[1] = test system: P. falciparum 3D7 (CQ-sensitive strain); assay: In vitro antimalarial activity, P. falciparum 3D7; type: cell-based, Plasmodium falciparum; details: for 3D7 Relative SI: selective index (CC50/IC50), relative to SKM13-2HCl = 1
[2] = test system: P. falciparum K1 (CQ-resistant strain); assay: In vitro antimalarial activity, P. falciparum K1; type: cell-based, Plasmodium falciparum; details: for K1 Relative SI: selective index (CC50/IC50), relative to SKM13-2HCl = 1
[3] = Turbidity of 1 mM drug in cell culture media; type: physicochemical; details: 1 mM dissolved in cell culture media (DMEM)
[4] = Solubility in deionized water; type: physicochemical; details: saturated aqueous solution, HPLC UV 342 nm
How it was run: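 Saturated solutions of the test compound salt were made in deionized water and measured by UHPLC with UV detection at 342 nm. 1% TFA in water was added to the solvent to keep the salt form. Standards at 5 concentrations gave a linear regression, from which solubility was calculated.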

Vero cells = assay: Cytotoxicity test using the MTT assay; type: cell-based; details: read-out: Vero CC50, 2-day compound exposure
How it was run: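 Vero cells were seeded at 104 per well in DMEM with 10% FBS. 12 h later, serial concentrations of test compound were added for 2 days at 37°C, 5% CO2. MTT was then added for 2 h and absorbance read at 490 nm. CC50 was derived from percentage growth inhibition. Run in triplicate, mean±SD.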

[5] = In vivo PK assessment in mice; design: species or system ICR mice; details: oral, 5 mg/kg single dose
How it was run: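 Healthy female 7-week-old ICR mice (about 30 g), kept under specific pathogen-free conditions, three per group. Each got a single oral dose of test compound at 5 mg/kg. Blood was drawn at various times and plasma stored at −80°C. Levels were measured by LC–MS/MS with calibration and QC standards. Kinetic parameters came from regression of plasma concentration versus time.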

[6] = 10 mg/kg i.v. once daily for 4 days
[7] = 20 mg/kg, organs collected 8 dpi

Compound | parasitemia (P. berghei NK65; [6]) | 3D7 Relative SI [1] | K1 Relative SI [2] | body weight (P. berghei NK65; 10 mg/kg i.v. once daily for 4 days, infected mice) | parasitemia (P. berghei NK65; 20 mg/kg i.v. once daily for 4 days) | liver pigmentation (P. berghei NK65; [7]) | spleen size (P. berghei NK65; [7]) | parasitemia (P. berghei NK65; 30 mg/kg i.v. once daily for 4 days) | curative effect (survival) (P. berghei NK65; 30 mg/kg once daily, 6 dpi) | IC50 ([1]; read-out: 3D7 IC50, P. falciparum 3D7, synchronized parasites) | turbidity [3] | solubility in deionized water [4] | CC50 (Vero cells) | Tmax_h, time to peak concentration [5] | elimination half-life (t1/2) ([5]; comparison of both drugs) | Cmax/AUC higher than that of SAM13-2HCl ([5]; versus SAM13-2HCl) | IC50 ([2]; read-out: K1 IC50, P. falciparum K1, synchronized parasites)
CCN(CC)CCCC(C)Nc1ccnc2cc(Cl)ccc12 (centres unmarked) [CQ, Chloroquine] | significantly reduced parasite density | 6.0 | 3.5 |  |  |  |  |  |  |  |  |  |  |  |  |  | 
CN(C)CCNC(=O)/C=C/[C@H](Cc1ccccc1)Nc1ccnc2cc(Cl)ccc12 [SKM13-2HCl] | increased parasitemia | 1.0 | 1 | not observed | effectively suppressed parasitemia | decreased liver pigmentation | same size as those of the normal or CQ-treated groups | effectively suppressed parasitemia | complete curative effect | 0.0531 ± 0.01 µM | transparent | 850.8 mg/mL | 55.2 ± 1.1 µM | 15 min | similar | 2 fold | 0.366 ± 0.0198 µM

Reference: PMC10915268 (Parasites, Hosts and Diseases, 2024)
